In ChEMBL document CHEMBL1926589, “2-Anilinonicotinyl linked 2-aminobenzothiazoles and [1,2,4]triazolo[1,5-b] [1,2,4]benzothiadiazine conjugates as potential mitochondrial apoptotic inducers” (Bioorg Med Chem, 2011):
Calls of active or inactive are those of the source. The calls are words filed in the database; no cut-off is given here.

Experiments:
IMR-32 = experiment: Growth inhibition of human IMR32 cells at 10 uM by sulforhodamine B assay; type: functional; details: read-out: GI
Outline: (§1)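 Single-dose 10 µM screen by sulforhodamine B assay, reported as percent inhibition of cell proliferation. Cells grown in medium with 10% heat-inactivated FBS at 37 °C, 5% CO2, and treated at about 70% confluence or in log phase. Compounds dissolved in DMSO; controls received vehicle (<0.5% v/v).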

SK-N-SH = experiment: Growth inhibition of human SK-N-SH cells at 10 uM by sulforhodamine B assay; type: functional; details: read-out: GI; outline: as §1
SiHa [1] = experiment: Growth inhibition of human SiHa cells at 10 uM by sulforhodamine B assay; type: functional; details: read-out: GI; outline: as §1
SW-620 = experiment: Growth inhibition of human SW620 cells at 10 uM by sulforhodamine B assay; type: functional; details: read-out: GI; outline: as §1
HCT-15 = experiment: Growth inhibition of human HCT15 cells at 10 uM by sulforhodamine B assay; type: functional; details: read-out: GI; outline: as §1
[2] = Growth inhibition of human 502713 cells at 10 uM by sulforhodamine B assay; type: functional; details: read-out: GI; outline: as §1
DU-145 = experiment: Growth inhibition of human DU145 cells at 10 uM by sulforhodamine B assay; type: functional; details: read-out: GI; outline: as §1
A549 = experiment: Growth inhibition of human A549 cells at 10 uM by sulforhodamine B assay; type: functional; details: read-out: GI; outline: as §1
HEp-2 = experiment: Growth inhibition of human Hep2 cells at 10 uM by sulforhodamine B assay; type: functional; details: read-out: GI; outline: as §1
OVCAR-5 = experiment: Growth inhibition of human OVCAR5 cells at 10 uM by sulforhodamine B assay; type: functional; details: read-out: GI; outline: as §1
HL-60 [3] = experiment: Growth inhibition of human HL60 cells after 48 hrs by MTT assay; type: functional, cell-based; details: HL-60, 48 h
SiHa [4] = experiment: Growth inhibition of human SiHa cells after 48 hrs by MTT assay; type: functional, cell-based
CV-1 = experiment: Growth inhibition of african green monkey CV1 cells after 48 hrs by MTT assay; type: cell-based; details: Chlorocebus aethiops, CV-1, 48 h
[5] = Therapeutic ratio of IC50 for african green monkey CV1 cells to IC50 for human HL60 cells; type: ADME, cell-based, HL-60; details: CV1 cells and HL60 cells, read-out: Ratio IC50
HL-60 [6] = experiment: Induction of apoptosis in human HL60 cells assessed as early apoptotic cells at 1 uM after 24 hrs using Annexin V-FITC and propidium iodide staining by flow cytometry relative to control; type: functional
Outline: (§2)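 HL-60 cells (1 x 10^5 per 1.5 mL) treated 24 h, washed twice in PBS and stained in binding buffer with annexin V-FITC and PI. Flow cytometry with FITC in FL-1 (530 nm) and PI in FL-2 (585 nm), using quadrant statistics: lower right taken as apoptotic, upper right as post-apoptotic necrotic. Representative of three independent experiments.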

HL-60 [7] = experiment: Induction of apoptosis in human HL60 cells assessed as non-viable necrotic cells at 1 uM after 24 hrs using Annexin V-FITC and propidium iodide staining by flow cytometry relative to control; type: functional; outline: as §2
HL-60 [8] = experiment: Induction of apoptosis in human HL60 cells assessed as late apoptotic cells at 1 uM after 24 hrs using Annexin V-FITC and propidium iodide staining by flow cytometry relative to control; type: functional; outline: as §2
HL-60 [9] = experiment: Induction of apoptosis in human HL60 cells assessed as caspase3 activation using DEVD-AFC as substrate at 1 uM after 24 hrs by fluorimetry relative to control; type: functional
Outline: (§3)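 HL-60 cells (2 x 10^6) treated 24 h, washed and lysed. Caspase-3, -8 and -9 activities in lysates measured fluorometrically with a commercial caspase fluorescent assay kit. Two independent experiments, each in duplicate.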

HL-60 [10] = experiment: Induction of apoptosis in human HL60 cells assessed as caspase8 activation using IETD-AFC as substrate at 1 uM after 24 hrs by fluorimetry relative to control; type: functional; outline: as §3
HL-60 [11] = experiment: Induction of apoptosis in human HL60 cells assessed as caspase9 activation using LEHD-AMC as substrate at 1 uM after 24 hrs by fluorimetry relative to control; type: functional; outline: as §3
HL-60 [12] = experiment: Induction of apoptosis in human HL60 cells assessed as DNA ladder formation at 1 uM after 24 hrs by agarose gel electrophoresis; type: functional, cell-based
Outline: (§4)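 Cells treated 24 h, then 2 x 10^6 cells lysed (Triton X-100 buffer, pH 8.0) with RNase at 37 °C for 90 min and proteinase-K at 50 °C for 1 h. DNA phenol/chloroform-extracted and ethanol-precipitated, then run on 1.8% agarose at 50 V for 1.5 h in TAE. Ladders viewed under UV.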

HL-60 [13] = experiment: Induction of apoptosis in human HL60 cells assessed as DNA ladder formation at 10 uM after 24 hrs by agarose gel electrophoresis; type: functional, cell-based; outline: as §4
SiHa [14] = experiment: Induction of apoptosis in human SiHa cells assessed as DNA ladder formation at 10 uM after 24 hrs by agarose gel electrophoresis; type: functional, cell-based; outline: as §4
HeLa = experiment: Induction of apoptosis in human HeLa cells assessed as DNA ladder formation at 10 uM after 24 hrs by agarose gel electrophoresis; type: functional, cell-based; outline: as §4
HL-60 [15] = experiment: Cell cycle arrest in human HL60 cells assessed as accumulation at sub-G0 phase measuring DNA damage at 1 uM after 24 hrs using propidium iodide staining by flow cytometry (reference value: 1%); type: functional
Outline: (§5)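 HL-60 cells (1 x 10^5 per 1.5 mL) treated 24 h, then fixed in 70% cold ethanol at −20 °C overnight. RNase digestion (400 µg/ml) at 37 °C for 45 min, then propidium iodide (10 µg/ml) for 30 min. Flow cytometry on 10,000 events, FL2-A vs FL2-W, with doublet discrimination. Sub-G0 (hypodiploid) peak taken as apoptotic cells. Mean ± SD of three independent experiments.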

HL-60 [16] = experiment: Cell cycle arrest in human HL60 cells assessed as accumulation at G1 phase at 1 uM after 24 hrs using propidium iodide staining by flow cytometry; type: functional, cell-based; outline: as §5
HL-60 [17] = experiment: Cell cycle arrest in human HL60 cells assessed as accumulation at S phase at 1 uM after 24 hrs using propidium iodide staining by flow cytometry; type: functional, cell-based; outline: as §5
HL-60 [18] = experiment: Cell cycle arrest in human HL60 cells assessed as accumulation at G2/M phase at 1 uM after 24 hrs using propidium iodide staining by flow cytometry; type: functional, cell-based; outline: as §5
HL-60 [19] = experiment: Induction of apoptosis in human HL60 cells assessed as increase of reactive oxygen species level at 1 uM after 24 hrs using DCFH-DA fluorescent dye based flow cytometric analysis relative to control; type: functional
Outline: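 HL-60 cells (1 x 10^5 per 1.5 mL) treated 24 h, then loaded with 10 µM H2DCFDA for 30 min at 37 °C. Washed twice in PBS and read in FL-1 (530 nm). Percentage of DCF-positive cells determined; mean ± SD of three experiments.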

HL-60 [20] = experiment: Induction of NO production in human HL60 cells at 1 uM after 24 hrs using DAF-2DA fluorescent dye based flow cytometric analysis; type: functional, cell-based
Outline: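 HL-60 cells (1 x 10^5 per 1.5 mL) preloaded 30 min with 10 µM DAF-2-DA before treatment. After 24 h exposure, cells were washed and read by flow cytometry in FL-1 as NO-positive population. Mean ± SD of three independent experiments.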

HL-60 [21] = experiment: Induction of apoptosis in human HL60 cells assessed as decrease in mitochondrial membrane potential at 1 uM after 24 hrs using rhodamine 123 staining by flow cytometry; type: functional
Outline: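 HL-60 cells (1 x 10^5 per 1.5 mL) treated 24 h, then stained with rhodamine-123 (5 µg/mL final) for 1 h. Washed, and propidium iodide (5 µg/mL) added just before reading. FL-1 fluorescence from 10,000 events; percentage of low Rh-123 cells taken as loss of membrane potential. Mean ± SD, n=3.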

HL-60 [22] = experiment: Inhibition of NF-kappaB expression in human HL60 cells at 1 uM after 24 hrs by Western blotting; type: functional, cell-based
Outline: (§6)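 HL-60 cells treated 24 h and lysed in RIPA buffer on ice; protein measured by Bradford against a BSA standard. 50 µg resolved by SDS-PAGE and transferred to PVDF, blocked in 5% milk/TBST, then primary antibodies 1:1000 for 2 h and HRP secondary 1:1000 for 1 h. ECL detection with β-actin as loading control; bands quantified by densitometry.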

HL-60 [23] = experiment: Induction of apoptosis in human HL60 cells assessed as PARP cleavage at 1 uM after 24 hrs by Western blotting; type: functional, cell-based; outline: as §6
HL-60 [24] = experiment: Inhibition of Bcl-2 expression in human HL60 cells at 1 uM after 24 hrs by Western blotting; type: functional, cell-based; outline: as §6
HL-60 [25] = experiment: Inhibition of survivin expression in human HL60 cells at 1 uM after 24 hrs by Western blotting; type: functional, cell-based; outline: as §6

Compound | inhibition of growth at 10 µM (IMR-32) [%] | inhibition of growth at 10 µM (SK-N-SH) [%] | inhibition of growth at 10 µM (SiHa [1]) [%] | inhibition of growth at 10 µM (SW-620) [%] | inhibition of growth at 10 µM (HCT-15) [%] | inhibition of growth at 10 µM [2] [%] | inhibition of growth at 10 µM (DU-145) [%] | inhibition of growth at 10 µM (A549) [%] | inhibition of growth at 10 µM (HEp-2) [%] | inhibition of growth at 10 µM (OVCAR-5) [%] | Activity (HL-60 [6]) [%] | Activity (HL-60 [7]) [%] | Activity (HL-60 [8]) [%] | Activity (HL-60 [9]) | Activity (HL-60 [10]) | Activity (HL-60 [11]) | Activity (HL-60 [12]) | Activity (HL-60 [13]) | Activity (SiHa [14]) | Activity (HeLa) | further results
O=C(Nc1nc2ccc([N+](=O)[O-])cc2s1)c1cccnc1Nc1ccccc1 | 45 | 48 | 53 | 65 | 66 | 63 | 52 | 31 | 26 | 50 | 13 | 42 | 7 | inactive | inactive | inactive | Active | Active | inactive | inactive | IC50 (HL-60 [3]): 0.58 µM; IC50 (SiHa [4]): 28 µM; IC50 (CV-1): 70 µM; selectivity ratio [5]: 120; Activity (HL-60 [15]): 24%; Activity (HL-60 [16]): inactive; Activity (HL-60 [17]): inactive; Activity (HL-60 [18]): inactive; Activity (HL-60 [19]): 31%; Activity (HL-60 [20]): inactive; Activity (HL-60 [21]): Active; inhibition (HL-60 [22]): inactive; Activity (HL-60 [23]): Active; inhibition (HL-60 [24]): inactive
CN1c2ccccc2S(=O)(=O)n2nc(-c3cccnc3Nc3ccc(Cl)cc3Cl)nc21 | 47 | 16 | 13 | 62 | 27 | 49 | 11 | 15 | 0 | 23 | 7 | 13 | 3 | inactive | inactive | inactive | Active | Active | inactive | inactive | IC50 (HL-60 [3]): 0.64 µM; IC50 (SiHa [4]): > 50 µM; IC50 (CV-1): > 100 µM; selectivity ratio [5]: > 156; Activity (HL-60 [15]): 20%; Activity (HL-60 [16]): inactive; Activity (HL-60 [17]): inactive; Activity (HL-60 [18]): inactive; Activity (HL-60 [19]): inactive; Activity (HL-60 [20]): inactive; inhibition (HL-60 [22]): inactive; inhibition (HL-60 [25]): Active; Activity (HL-60 [23]): Active; inhibition (HL-60 [24]): inactive
COc1ccc(Nc2ncccc2C(=O)Nc2nc3ccc([N+](=O)[O-])cc3s2)cc1 | 55 | 64 | 66 | 64 | 47 | 59 | 32 | 3 | 5 | 52 | 7 | 14 | 3 | inactive | inactive | inactive | Active | Active | inactive | inactive | IC50 (HL-60 [3]): 0.7 µM; IC50 (SiHa [4]): 28 µM; IC50 (CV-1): 10 µM; selectivity ratio [5]: 14; Activity (HL-60 [15]): 22%; Activity (HL-60 [16]): inactive; Activity (HL-60 [17]): inactive; Activity (HL-60 [18]): inactive; Activity (HL-60 [19]): 44%; Activity (HL-60 [20]): inactive; inhibition (HL-60 [22]): inactive; Activity (HL-60 [23]): Active; inhibition (HL-60 [24]): inactive
O=C(Nc1nc2ccc([N+](=O)[O-])cc2s1)c1cccnc1Nc1ccc(Cl)cc1Cl | 48 | 50 | 35 | 61 | 75 | 2 | 39 | 19 | 14 | 0 | 9 | 40 | 5 | inactive | inactive | inactive | Active | Active | inactive | inactive | Activity (HL-60 [15]): 25%; Activity (HL-60 [16]): inactive; Activity (HL-60 [17]): inactive; Activity (HL-60 [18]): inactive; Activity (HL-60 [19]): inactive; Activity (HL-60 [20]): inactive; Activity (HL-60 [21]): Active; inhibition (HL-60 [22]): inactive; inhibition (HL-60 [25]): Active; Activity (HL-60 [23]): Active; inhibition (HL-60 [24]): inactive
